The values that follow come from ChEMBL document CHEMBL3098013, “Novel pyrazole integrated 1,3,4-oxadiazoles: synthesis, characterization and antimicrobial evaluation” (2014).

Type in all cases: functional
The subject of assay [1] is Escherichia coli. Kind of assay: Antimicrobial activity against Escherichia coli MTCC 724 after 24 hrs by microdilution method. To be noted: MTCC 724, 24 h. The method, boiled down:
(§1)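 The minimal inhibitory concentration was determined by dilution, alongside minimal bactericidal concentration for bacterial strains and minimal fungicidal concentration for fungal strains. Tests were run in six replicates, and the value is the mean of at least three determinations.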
(In general: In broth dilution the organism is exposed to a series of concentrations in liquid medium.)

Assay [2] deals with Staphylococcus aureus. The experiment in a line: Antimicrobial activity against Staphylococcus aureus MTCC 96 after 24 hrs by microdilution method. To be noted: MTCC 96, 24 h. The method, boiled down: as §1
Assay [3] relates to Fusarium verticillioides. The experiment in a line: Antimicrobial activity against Fusarium moniliforme MTCC 156 at 100 ug/ml after 48 hrs by disc diffusion method. The method, boiled down: (§2)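 Agar diffusion read-out is the diameter of the inhibition zone in mm. Each test was run in six replicates and reported as mean ± standard deviation, taken from at least three determinations.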
For orientation: In agar diffusion tests the substance spreads into inoculated agar from a disc or well.

Assay [4] has as its system Klebsiella pneumoniae. Kind of assay: Antimicrobial activity against Klebsiella pneumoniae MTCC 3384 after 24 hrs by microdilution method. Conditions: MTCC 3384, 24 h. The essentials: as §1
The test system of assay [5] is Bacillus cereus. The experiment in a line: Antimicrobial activity against Bacillus cereus MTCC 8372 at 100 ug/ml after 24 hrs by disc diffusion method. To be noted: MTCC 8372, 24 h, read-out: DIZ. The essentials:
as §2

Assay [6] relates to Fusarium oxysporum. The experiment in a line: Antimicrobial activity against Fusarium oxysporum MTCC 284 at 100 ug/ml after 48 hrs by disc diffusion method. The essentials:
as §2

The subject of assay [7] is Aspergillus flavus. Kind of assay: Antimicrobial activity against Aspergillus flavus MTCC 873 after 48 hrs by microdilution method. The method, boiled down: as §1
In assay [8] the test system is Bacillus cereus. The experiment in a line: Antimicrobial activity against Bacillus cereus MTCC 8372 at 50 ug/ml after 24 hrs by disc diffusion method. Conditions: MTCC 8372, 24 h, read-out: DIZ. The essentials:
as §2

Assay [9] has as its system Klebsiella pneumoniae. Kind of assay: Antimicrobial activity against Klebsiella pneumoniae MTCC 3384 at 50 ug/ml after 24 hrs by disc diffusion method. Conditions: MTCC 3384, 24 h, read-out: DIZ. The essentials:
as §2

Assay [10] has as its system Escherichia coli. The experiment in a line: Antimicrobial activity against Escherichia coli MTCC 724 at 100 ug/ml after 24 hrs by disc diffusion method. To be noted: MTCC 724, 24 h, read-out: DIZ. The method, boiled down:
as §2

For assay [11], the system named is Fusarium verticillioides. Kind of assay: Antimicrobial activity against Fusarium moniliforme MTCC 156 after 48 hrs by microdilution method. The method, boiled down:
as §1

Assay [12] deals with Aspergillus flavus. The experiment in a line: Antimicrobial activity against Aspergillus flavus MTCC 873 at 100 ug/ml after 48 hrs by disc diffusion method. The essentials: as §2
Assay [13] has as its system Bacillus cereus. Kind of assay: Antimicrobial activity against Bacillus cereus MTCC 8372 after 24 hrs by microdilution method. Conditions: MTCC 8372, 24 h. The method, boiled down:
as §1

Assay [14] concerns Staphylococcus aureus. The experiment in a line: Antimicrobial activity against Staphylococcus aureus MTCC 96 at 100 ug/ml after 24 hrs by disc diffusion method. Conditions: MTCC 96, 24 h, read-out: DIZ. The method, boiled down: as §2
Assay [15] concerns Aspergillus niger. Kind of assay: Antimicrobial activity against Aspergillus niger MTCC 281 at 50 ug/ml after 48 hrs by disc diffusion method. The essentials:
as §2

Assay [16] relates to Fusarium verticillioides. Kind of assay: Antimicrobial activity against Fusarium moniliforme MTCC 156 at 50 ug/ml after 48 hrs by disc diffusion method. The essentials: as §2
Assay [17] relates to Aspergillus niger. Kind of assay: Antimicrobial activity against Aspergillus niger MTCC 281 at 100 ug/ml after 48 hrs by disc diffusion method. The method, boiled down:
as §2

Assay [18] has as its system Aspergillus niger. Kind of assay: Antimicrobial activity against Aspergillus niger MTCC 281 after 48 hrs by microdilution method. The method, boiled down: as §1
Assay [19] deals with Fusarium oxysporum. Kind of assay: Antimicrobial activity against Fusarium oxysporum MTCC 284 after 48 hrs by microdilution method. The essentials: as §1
Assay [20] concerns Escherichia coli. Kind of assay: Antimicrobial activity against Escherichia coli MTCC 724 at 50 ug/ml after 24 hrs by disc diffusion method. To be noted: MTCC 724, 24 h, read-out: DIZ. The method, boiled down:
as §2

Assay [21] concerns Staphylococcus aureus. The experiment in a line: Antimicrobial activity against Staphylococcus aureus MTCC 96 at 50 ug/ml after 24 hrs by disc diffusion method. To be noted: MTCC 96, 24 h, read-out: DIZ. The essentials: as §2
Assay [22] concerns Aspergillus flavus. Kind of assay: Antimicrobial activity against Aspergillus flavus MTCC 873 at 50 ug/ml after 48 hrs by disc diffusion method. The method, boiled down: as §2
Assay [23] concerns Fusarium oxysporum. The experiment in a line: Antimicrobial activity against Fusarium oxysporum MTCC 284 at 50 ug/ml after 48 hrs by disc diffusion method. The method, boiled down:
as §2

For assay [24], the system named is Klebsiella pneumoniae. The experiment in a line: Antimicrobial activity against Klebsiella pneumoniae MTCC 3384 at 100 ug/ml after 24 hrs by disc diffusion method. Conditions: MTCC 3384, 24 h, read-out: DIZ. The essentials:
as §2

Values after ≈ are worked out from the molar mass of the structure shown.

In general, MBC refers to the smallest concentration meeting the test's criterion for killing. A high value points to weaker bactericidal potency. By MIC is commonly meant the lowest concentration that inhibits growth of the organism. Regarding `Cc1c(C(=O)O)c(-c2ccccc2)nn1-c1ccccc1`, the MBC in the assay on Escherichia coli [1] came out at 280 µg/mL (≈ 1010 µM); against Staphylococcus aureus [2] it was 250 µg/mL (≈ 898 µM); in the assay on Klebsiella pneumoniae [4], 240 µg/mL (≈ 862 µM); against Bacillus cereus [13], 250 µg/mL (≈ 898 µM). Further, the minimal inhibitory concentration (MIC) against Escherichia coli [1] came to 35 µg/mL (≈ 126 µM); with Staphylococcus aureus [2], 40 µg/mL (≈ 144 µM); in the assay with Klebsiella pneumoniae [4], 30 µg/mL (≈ 108 µM); against Aspergillus flavus [7] (MTCC 873, 48 h), 55 µg/mL (≈ 198 µM); in the assay with Fusarium verticillioides [11] (MTCC 156, 48 h), 45 µg/mL (≈ 162 µM); against Bacillus cereus [13] it was 30 µg/mL (≈ 108 µM). For the same compound, the minimum inhibitory concentration (MIC) with Aspergillus niger [18] (MTCC 281, 48 h) is 50 µg/mL (≈ 180 µM); against Fusarium oxysporum [19] (MTCC 284, 48 h) it was 55 µg/mL (≈ 198 µM). Also, the zone of inhibition at 100 µg/mL in the assay with Fusarium verticillioides [3] (MTCC 156, 48 h, read-out: DIZ) came out at 5 mm; in the assay with Bacillus cereus [5], 8 mm; in the assay with Fusarium oxysporum [6] (MTCC 284, 48 h, read-out: DIZ) it was 5 mm; in the assay on Escherichia coli [10], 8 mm; with Aspergillus flavus [12] (MTCC 873, 48 h, read-out: DIZ) it was 8 mm; in the assay on Staphylococcus aureus [14] it was 8 mm. The zone of inhibition at 100 µg/mL in the assay with Aspergillus niger [17] (MTCC 281, 48 h, read-out: DIZ) stood at 6 mm; in the assay with Klebsiella pneumoniae [24] it was 6 mm. The MFC with Aspergillus flavus [7] (MTCC 873, 48 h) is 300 µg/mL (≈ 1080 µM); with Fusarium verticillioides [11] (MTCC 156, 48 h), 270 µg/mL (≈ 970 µM); with Aspergillus niger [18] (MTCC 281, 48 h) it was 280 µg/mL (≈ 1010 µM); against Fusarium oxysporum [19] (MTCC 284, 48 h) it was 295 µg/mL (≈ 1060 µM). Further, the zone of inhibition at 50 µg/mL in the assay on Bacillus cereus [8] came out at 4 mm; in the assay with Klebsiella pneumoniae [9], 4 mm; with Aspergillus niger [15] (MTCC 281, 48 h, read-out: DIZ), 4 mm; in the assay with Fusarium verticillioides [16] (MTCC 156, 48 h, read-out: DIZ), 6 mm; with Escherichia coli [20] it was 3 mm; in the assay on Staphylococcus aureus [21], 2 mm. Also, the zone of inhibition at 50 µg/mL in the assay with Aspergillus flavus [22] (MTCC 873, 48 h, read-out: DIZ) was 5 mm; in the assay on Fusarium oxysporum [23] (MTCC 284, 48 h, read-out: DIZ), 3 mm.
On to `CN(C)[C@@H]1C(O)=C(C(N)=O)C(=O)[C@@]2(O)C(O)=C3C(=O)c4c(O)cccc4[C@@](C)(O)[C@H]3C[C@@H]12` [TETRACYCLINE], for which the minimum bactericidal concentration (MBC) against Escherichia coli [1], against Staphylococcus aureus [2], against Klebsiella pneumoniae [4] and in the assay with Bacillus cereus [13] was 120 µg/mL (≈ 270 µM) in each case. Besides, the MIC with Escherichia coli [1] came out at 12 µg/mL (≈ 27 µM); in the assay on Staphylococcus aureus [2], 10 µg/mL (≈ 22.5 µM); against Klebsiella pneumoniae [4], 8 µg/mL (≈ 18 µM); with Bacillus cereus [13], 4 µg/mL (≈ 9 µM). Also, the zone of inhibition at 100 µg/mL in the assay with Bacillus cereus [5] amounted to 21 mm; in the assay with Escherichia coli [10] it was 30 mm; with Staphylococcus aureus [14] it was 20 mm; in the assay with Klebsiella pneumoniae [24], 20 mm. Besides, the zone of inhibition at 50 µg/mL in the assay with Bacillus cereus [8] came out at 10 mm; in the assay on Klebsiella pneumoniae [9], 12 mm; with Escherichia coli [20], 18 mm; with Staphylococcus aureus [21], 9 mm.
As for NYSTATIN, the inhibition zone (IZ) in the assay with Fusarium verticillioides [3] stood at 28 mm; with Fusarium oxysporum [6] it was 30 mm; with Aspergillus flavus [12], 20 mm; in the assay with Aspergillus niger [15], 10 mm; in the assay on Fusarium verticillioides [16], 12 mm; in the assay with Aspergillus niger [17], 25 mm. Moreover, the inhibition zone (IZ) in the assay with Aspergillus flavus [22] and with Fusarium oxysporum [23] was 16 mm in each case. Further, the MFC with Aspergillus flavus [7], in the assay with Fusarium verticillioides [11], in the assay with Aspergillus niger [18] and in the assay with Fusarium oxysporum [19] was 100 µg/mL throughout. The minimal inhibitory concentration (MIC) stood at 8 µg/mL against Aspergillus flavus [7], 12 µg/mL against Fusarium verticillioides [11], 10 µg/mL in the assay on Aspergillus niger [18] and 15 µg/mL with Fusarium oxysporum [19].
